Screens (PubChem BioAssay)
MrgX1 ag = agonists of human MrgX1 receptor | MrgX1-HEK293 cells, Fluo-4 calcium fluorescence, agonist mode; hits give high values | B-score at 10 µM | hit rate 0.44% among 310,000 | AID 588627;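 active = calcium response B-score plate-corrected fluorescence ratio at least 3 library SD, with starting fluorescence B-score inside 5 SD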
Target sequence (Q96LB2 whole entry, looked up): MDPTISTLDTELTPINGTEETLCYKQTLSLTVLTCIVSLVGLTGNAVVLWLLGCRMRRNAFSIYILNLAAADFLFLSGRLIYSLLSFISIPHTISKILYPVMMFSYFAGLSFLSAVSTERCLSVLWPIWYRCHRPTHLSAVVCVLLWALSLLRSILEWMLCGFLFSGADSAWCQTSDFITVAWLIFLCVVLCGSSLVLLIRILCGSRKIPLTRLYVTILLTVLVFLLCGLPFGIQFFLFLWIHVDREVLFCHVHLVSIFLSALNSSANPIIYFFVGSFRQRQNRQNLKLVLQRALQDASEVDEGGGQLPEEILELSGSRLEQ
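Test system: Stable human MrgX1 HEK293 cell line | Schedule: Overnight plating before 1 h dye loading | Read-out basis: Baseline-normalised fluorescence change ratio, B-scored | Detection: Kinetic calcium dye fluorescence, Fluo-4 NW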
RGS4 inh = human RGS4 inhibition. P49798. hit rate 0.45% among 310,000. B-score at 10 µM. HEK293 M3R/RGS4 inducible, Fluo-4 calcium flux; hits give high values; triggered by carbachol at its EC20. AID 463165;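 active = B-score, a plate-corrected calcium signal, over three deviations above library mean, with baseline fluorescence within five deviations of library mean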;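 also: RGS4 expression induced by doxycycline in cells with stable M3 receptor; B-score is computed from the integrated fluorescence ratio over baseline after carbachol; higher B-score means a larger calcium signal and so more RGS4 inhibition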
Target sequence (P49798 whole entry, looked up): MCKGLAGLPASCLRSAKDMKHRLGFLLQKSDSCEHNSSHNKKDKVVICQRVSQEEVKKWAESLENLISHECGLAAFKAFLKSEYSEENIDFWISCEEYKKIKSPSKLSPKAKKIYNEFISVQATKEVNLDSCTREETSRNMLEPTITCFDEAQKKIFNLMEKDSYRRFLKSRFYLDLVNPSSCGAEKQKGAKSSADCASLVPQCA
MrgX1 allo act = allosterically activates human MrgX1 receptor signaling | hit rate 0.63% among 310,000 | MrgX1-HEK293, Fluo-4 calcium flux, FDSS; hits give high values | Q96LB2 | B-score at 10 µM | AID 588675;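 active = plate-corrected calcium response at least 3 library SD above typical, normal starting fluorescence, not activating the receptor alone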;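 also: compound read alongside a low EC10 to EC30 dose of BAM8-22 agonist; peak minus trough fluorescence over baseline measured at the second addition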
MrgX1 antag = antagonists of human MrgX1 receptor | Q96LB2 | MRGX1-HEK293 calcium flux, Fluo-4, BAM8-22 antagonism; hits give low values | B-score at 10 µM | hit rate 1.3% among 310,000;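 active = calcium-response B-score plate-corrected more than 3 library SD below zero, starting fluorescence within 5 deviations, no agonist response on first addition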;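 also: peak minus trough fluorescence over baseline after final BAM8-22 challenge near maximal dose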
RGS4 act = potentiators or activators of RGS4 | HEK293 M3R/inducible RGS4, carbachol calcium flux Fluo4; hits give low values | B-score at 10 µM | hit rate 0.92% among 310,000 | AID 463111;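 active = B-score of the integrated calcium signal more than 4 SD below the library mean, with starting fluorescence not abnormally high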;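 also: negative B-score means reduced calcium response which marks RGS4 activation or potentiation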
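Detection: kinetic calcium fluorescence imaging with Fluo4-AM dye, 2 µM / Material: HEK293 cells with stable M3R and inducible RGS4 / Schedule: recording 10 s baseline at 1 Hz, 100 s post-agonist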
MrgX1 ag reconf = confirmation of human MrgX1 receptor agonists; shares compounds with MrgX1 ag; MrgX1-HEK293, Fluo-4 calcium fluorescence, FDSS; activation, % at 10 µM; hit rate 78% among 600;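 active = calcium signal rise, corrected for plate position, at least 3 library SD high, with starting brightness within 5 such deviations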
HEK293 Ca flux = MrgX1 antagonist counter-screen hit in parental HEK293 cells; shares compounds with MrgX1 antag; Fluo-4 calcium fluorescence, FDSS; fluorescence ratio F(max-min)/F0 at 10 µM; hit rate 2% among 4,000; AID 624111;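 active = duplicate-averaged calcium fluorescence ratio at least three times the standard deviation of buffer wells, a nonspecific response in parental cells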
HEK293 Ca counter = counter-screen for MrgX1 allosteric activators: effect in parental HEK293 cells; fluorescence ratio F(max-min)/F0 at 10 µM; parental HEK293 calcium flux, Fluo-4 fluorescence ratio; hits give high values; AID 624114; shares compounds with MrgX1 antag; hit rate 0.4% among 4,000;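 active = calcium fluorescence ratio, averaged over duplicates, at least 3 SD of the buffer-well ratio, meaning a nonspecific response in receptor-free cells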;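 also: untransfected parental HEK293 lacking MrgX1 used as counterscreen for MrgX1 allosteric activators; fluorescence change taken during the second addition on a kinetic imager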
HEK293 Ca cntr2 = counter-screen for MrgX1 activators: effect in parental HEK293 cells; shares compounds with MrgX1 antag; fluorescence ratio F(max-min)/F0 at 10 µM; Fluo-4 calcium fluorescence (FDSS); hits give high values; hit rate 8.7% among 4,000;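 active = calcium fluorescence ratio at least three times the spread of buffer wells, meaning a non-specific response in parental cells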
* = called active by the depositor; i = inactive; . = no result shown. Shown are actives, neighbours in structure and some others; about 3.5% of the full set was active somewhere.

SMILES | MrgX1 ag | RGS4 inh | MrgX1 allo act | MrgX1 antag | RGS4 act | MrgX1 ag reconf | HEK293 Ca flux | HEK293 Ca counter | HEK293 Ca cntr2
Oc1cccc(Nc2nc(O)c(/C=C3\C=Nc4ccccc43)s2)c1 | 39.3* | . | i | i | . | 416.4%* | i | i | 76.2*
CCC(C)NC(=O)C1c2ccccc2C(=O)N1Cc1ccccc1OC (centres undefined) | i | i | i | i | i | . | . | . | .
CC(Sc1nnc2ccccn12)C(=O)Nc1ccc2c(c1)OCCO2 (centres undefined) | i | i | i | i | i | . | . | . | .
O=C1CSc2ccc(C(=O)NCCC3=CCCCC3)cc2N1 | 119* | i | i | i | i | i | i | i | i
O=[N+]([O-])c1ccc(Nc2ccccc2)c2nonc12 | i | i | i | i | i | . | . | . | .
O=C(Nc1ccccc1N1CCCCC1)c1ccc(-c2cc(Cl)ccc2Cl)o1 | i | i | i | i | i | . | . | . | .
O=C(CN(C(=O)CCC(=O)Nc1ccccn1)C1CCCC1)NCc1ccccc1 | i | i | i | i | i | . | . | . | .
CCC1(C)Cc2ccccc2-c2nc(NCCO)n(-c3ccc(C)cc3)c(=O)c21 (centres undefined) | 38.6* | i | i | i | i | 172.7%* | i | i | 56.4*
Cc1nc(Nc2ccc(S(N)(=O)=O)cc2)sc1C(=O)Nc1ccccc1 | 32.2* | i | i | i | i | 226.9%* | i | i | i
Cc1cccc([C@@H]2[C@@H]3C(=O)N(Cc4ccccc4)C(=O)[C@@H]3[C@]3(C)C(=O)N(c4cccc(Cl)c4)C(=O)N23)c1 | i | i | i | i | i | . | . | . | .
CC(C)Cc1ccc(S(=O)(=O)Nc2ccccn2)cc1 | i | i | i | i | i | . | . | . | .
COc1ccc(N2CCN(S(=O)(=O)c3c(C(=O)N4CCOCC4)c(C)n(C)c3C)CC2)cc1 | i | i | i | i | i | . | . | . | .
CCc1ccc(CNC(=O)C2CCN(S(=O)(=O)N3CCC(C)CC3)CC2)cc1 | i | i | i | i | i | . | . | . | .
Fc1ccc(-c2cc(C(F)(F)C(F)F)[nH]n2)cc1 | 40.9* | i | i | i | i | 212.3%* | i | i | 47.6*
C=CCSC(=S)NC1CCS(=O)(=O)C1 (centres undefined) | 30.8* | i | i | i | i | i | i | i | i
COC(=O)C1=C(C)OC(N)=C(C#N)C1c1ccccc1F (centres undefined) | 27.1* | i | i | i | i | 170.4%* | i | i | 64.3*
COC(=O)C1=C(CSc2nc3c(cc2C#N)CN(C)CC3)OC(N)=C(C#N)C1c1ccccc1F (centres undefined) | 41.8* | i | i | i | i | 265.4%* | i | i | 56.6*
CC1CCC(C(=O)c2c(O)c3ccccc3oc2=O)CC1 (centres undefined) | 68.7* | i | i | i | i | 281.7%* | i | i | 83.8*
O=C(Nc1ccc(S(=O)(=O)Nc2nccs2)cc1)C1=NN(c2ccccc2)C(=O)CC1 | i | i | i | i | i | . | . | . | .
CC(=O)C1=C(c2ccccc2)NC(=O)NC1c1ccccc1 (centres undefined) | i | i | i | i | i | . | . | . | .
Oc1c(C(c2ccccn2)N2CCCCC2)cc(Cl)c2cccnc12 (centres undefined) | 32.3* | i | i | i | i | 97.2%* | i | i | i
COc1ccc(C(=O)NC(=S)NNC(=O)c2c(-c3ccccc3)noc2C)cc1OC | 81.1* | i | i | i | i | 222.2%* | i | i | 51.5*
COC(=O)c1ccc(NC(=O)CNS(=O)(=O)c2cccs2)cc1 | i | i | i | i | i | . | . | . | .
C=CCn1c(SCC(=O)NCC)nc2sc3c(c2c1=O)CCC3 | i | i | i | i | i | . | . | . | .
COc1ccc(-n2nc(C(=O)NCC(=O)Nc3ccc(F)cc3)c3ccccc3c2=O)cc1 | i | i | i | i | i | . | . | . | .
SMILES | MrgX1 ag | RGS4 inh | MrgX1 allo act | MrgX1 antag | RGS4 act | MrgX1 ag reconf | HEK293 Ca flux | HEK293 Ca counter | HEK293 Ca cntr2
COc1ccc(S(=O)(=O)Nc2c(O)ccc3ccccc23)cc1OC | 26.9* | i | i | i | i | i | i | i | i
COc1ccc(-c2csc(NC(=O)CSCc3c(C)noc3C)n2)cc1OC | 44.2* | i | i | i | i | i | i | i | i
CCOc1ccc(NC(=O)C(=O)NCCN2CCN(C(=O)c3ccc(C)cc3)CC2)cc1 | i | i | i | i | i | . | . | . | .
OC(C#Cc1ccccn1)c1cccs1 (centres undefined) | 44.1* | i | i | i | i | i | i | i | i
C=CCNc1ncnc2c1[nH]c1ccc(Cl)cc12 | 65.5* | i | i | i | i | 353.0%* | i | i | 59.1*
ClCc1nc2ccccc2c2ccccc12 | 43.7* | i | i | i | i | 88.3%* | i | i | i
CCCN1C2CCCC1CC(NC(=O)NC1CCCCC1)C2 (centres undefined) | i | i | i | i | i | . | . | . | .
Cc1ccccc1NC(=O)c1ccco1 | i | i | i | i | i | . | . | . | .
NS(=O)(=O)c1ccc(CNC(=O)/C=C/c2cccc(Cl)c2)cc1 | i | i | i | i | i | . | . | . | .
COc1cccc(/C=C/C(=O)OCC(=O)Nc2cc(C(F)(F)F)ccc2Cl)c1 | i | i | i | i | i | . | . | . | .
CCOc1ccccc1NC(=O)COC(=O)C1CC(=O)N(c2c(C)cccc2C)C1 (centres undefined) | 27.9* | i | i | i | i | i | i | i | i
Cn1c2c(c(=O)n(C)c1=O)[C@@]1(C(=O)Nc3ccccc31)C(C#N)=C(N)O2 | 40.9* | i | i | i | i | 173.4%* | i | i | i
